Calls of active or inactive are those of the source.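 The calls were made as follows: active = inhibition above 50% relative to controls in each of two repeat datasets, tested at 10 µM; inactive = the rest.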
Target: Vasopressin V2 receptor (Homo sapiens) (UniProt P30518)
Assay: vasopressin V2 receptor antagonists, SAR follow-up, selectivity assay for GPR35 antagonist project, imaging, beta-arrestin-GFP, U2OS, antagonist mode (AID 463202)
Conditions: U2OS AVPR2 beta-arrestin-GFP translocation imaging; at 10 µM; stronger effect = higher value
In short: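 Test system: U2OS cells expressing human vasopressin V2 receptor and GFP-β-arrestin; Dosing: single compound dose of 10 µM; Schedule: 15 min compound pre-incubation, then 40 min agonist exposure; Technique: imaged GFP-arrestin aggregate spots, wavelet-analysed; Read-out basis: percent activity from spot counts versus controls; Control set: vasopressin 0.01 µIU/mL as low, 10 mIU/mL as high control.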

Vasopressin V2 receptor (Homo sapiens), sequence (P30518 whole entry, looked up): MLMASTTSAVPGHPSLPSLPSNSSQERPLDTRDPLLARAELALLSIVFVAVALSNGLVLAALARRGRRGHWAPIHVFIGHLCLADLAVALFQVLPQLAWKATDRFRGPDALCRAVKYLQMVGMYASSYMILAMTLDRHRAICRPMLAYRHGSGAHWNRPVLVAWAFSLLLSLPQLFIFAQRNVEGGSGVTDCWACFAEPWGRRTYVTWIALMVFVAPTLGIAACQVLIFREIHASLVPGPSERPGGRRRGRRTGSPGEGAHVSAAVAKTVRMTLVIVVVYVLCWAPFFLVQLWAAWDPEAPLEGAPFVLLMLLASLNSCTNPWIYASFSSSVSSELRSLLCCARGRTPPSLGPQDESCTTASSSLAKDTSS

Structure (SMILES) | inhibition
O=C(CCCN1C(=O)/C(=C/c2ccc3c(c2)OCO3)SC1=S)Nc1ccc(C(=O)O)c(O)c1 | 28.4% (inactive)
O=C(Nc1ccc2nc(SCc3ccc(Cl)cc3)sc2c1)c1ccccc1C(=O)N1CCOCC1 | -0.8% (inactive)
CCOC(=O)c1ccc(NC(=O)CCCN2C(=O)/C(=C/c3ccc(C)cc3)SC2=S)cc1 | 28.8% (inactive)
Cc1nc(N2CCC(C)CC2)c2c(C)c(C(=O)Nc3ccc4c(c3)OCCO4)sc2n1 | -5.7% (inactive)
Cc1ccc(Cn2ncc3c(N4CCN(c5ccccc5C)CC4)ncnc32)cc1 | 36.9% (inactive)
CC(C)c1ccc(NC(=O)CSc2nc3ccsc3c(=O)n2Cc2ccc(C(=O)O)cc2)cc1 | 22.9% (inactive)
COc1ccc(/C=C2/SC(=S)N(CCCC(=O)Nc3ccc(O)cc3)C2=O)cc1 | 1.8% (inactive)
COc1ccc(/C=C2\SC(=S)N(CCCC(=O)Nc3ccc(C(=O)O)c(O)c3)C2=O)cc1OC | 22.9% (inactive)
CC(C)(C)c1ccc(OCCC(=O)NCCc2ccc(S(N)(=O)=O)cc2)cc1 | 12.5% (inactive)
O=C(CCCN1C(=O)S/C(=C\C=C\c2ccccc2)C1=O)Nc1ccc(C(=O)O)cc1 | 18.2% (inactive)
COc1ccc(/C=C2\SC(=S)N(CCCC(=O)Nc3ccc(O)cc3)C2=O)cc1 | 25.3% (inactive)
CCOc1ccc(NC(=O)CSc2nc3ccsc3c(=O)n2Cc2ccc(C(=O)O)cc2)cc1 | 15.5% (inactive)
Cc1ccc(/C=C2\SC(=S)N(CCCC(=O)Nc3ccc(O)cc3)C2=O)cc1 | 9.2% (inactive)
Cc1c(C(=O)Nc2ccc3c(c2)OCCO3)sc2ncnc(N3CCC(C)CC3)c12 | -3.7% (inactive)
Clc1ccc(Cn2ncc3c(N4CCN(c5ccccc5)CC4)ncnc32)cc1 | 3.4% (inactive)
Cc1ccccc1N1CCN(c2ncnc3c2cnn3Cc2ccc(Cl)cc2)CC1 | 7.6% (inactive)
O=C(Nc1ccc2nc(SCc3ccccc3)sc2c1)c1ccccc1C(=O)N1CCOCC1 | 3.3% (inactive)
O=C(CCCN1C(=O)/C(=C/c2ccc3c(c2)OCO3)SC1=S)Nc1ccc(C(=O)O)cc1 | -6.5% (inactive)

Results, then the compound that gave them:

inhibition | Structure (SMILES)
18.5% (inactive) | CC(/C=C1\SC(=S)N(CCCC(=O)Nc2ccc(C(=O)O)cc2)C1=O)=C\c1ccccc1
27.3% (inactive) | COc1ccc(/C=C2\SC(=S)N(CCCC(=O)Nc3cccc(C(=O)O)c3)C2=O)cc1OC
4.8% (inactive) | O=C(CCCN1C(=O)/C(=C\c2ccccc2)SC1=S)Nc1ccc(C(=O)O)cc1
-6.8% (inactive) | CCc1ccc(/C=C2\SC(=S)N(CCCC(=O)Nc3ccc(C(=O)O)cc3)C2=O)cc1
-2.9% (inactive) | COc1cccc(/C=C2\SC(=S)N(CCCC(=O)Nc3ccc(C(=O)O)cc3)C2=O)c1
51.3% (inactive) | O=C(CCCN1C(=O)/C(=C/c2ccccc2)SC1=S)Nc1ccc(C(=O)O)c(O)c1
8.9% (inactive) | O=C(CCCN1C(=O)S/C(=C/C=C/c2ccccc2)C1=O)Nc1ccc(C(=O)O)cc1
0.7% (inactive) | O=C(CCCN1C(=O)S/C(=C/c2ccccc2)C1=S)Nc1ccc(C(=O)O)cc1
13.2% (inactive) | O=C(CCCN1C(=O)/C(=C/c2ccc3c(c2)OCO3)SC1=S)Nc1cccc(C(=O)O)c1
30% (inactive) | CC(/C=C1\SC(=S)N(CCCC(=O)Nc2ccc(C(=O)O)c(O)c2)C1=O)=C\c1ccccc1
15.9% (inactive) | O=C(CCCN1C(=O)/C(=C\c2ccccc2)SC1=S)Nc1cccc(C(=O)O)c1
8.2% (inactive) | Cc1ccc(/C=C2\SC(=S)N(CCCC(=O)Nc3cccc(C(=O)O)c3)C2=O)cc1

Reference: PubChem BioAssay AID463202 (Sanford-Burnham Center for Chemical Genomics, 2010)
